From ChEMBL document CHEMBL1932913, “Synthesis and antitumor evaluation of some new 1,3,4-oxadiazole-based heterocycles” (Eur J Med Chem, 2012)
In brackets after ≈: the same amount, converted by molar mass. Activity calls are given as the source filed them. No cut-off for these calls is given here.

Assays:
WI-38 = assay: Cytotoxicity against human WI38 cells after 96 hrs by MTT assay; format: cell-based; conditions: WI-38, 96 h
Procedure, shortened: (§1)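 Cells from ATCC, batch cultured 10 d, seeded at 10 × 10³ cells/well in RPMI-1640 with fetal bovine serum, attached 24 h at 37 °C, 5% CO₂. Serum-free medium, then test samples at final 1000, 500, 200, 100, 50, 20, 10 (DMSO ≤1% v/v); 96 h incubation. Formazan read-out against untreated controls; 5-fluorouracil positive control; IC50 from dose–response curve.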

MCF7 = assay: Cytotoxicity against human MCF7 cells after 96 hrs by MTT assay; format: functional, cell-based; conditions: MCF7, 96 h; procedure, shortened: as §1
Vero = assay: Cytotoxicity against african green monkey Vero cells after 96 hrs by MTT assay; format: cell-based; conditions: Chlorocebus sabaeus; procedure, shortened: as §1
HepG2 = assay: Cytotoxicity against human HepG2 cells after 96 hrs by MTT assay; format: functional, cell-based; conditions: HepG2, 96 h; procedure, shortened: as §1
Nucleic Acid = assay: Protection against bleomycin-iron complex-induced DNA damage using EDTA after 1 hr by thiobarbituric acid method; format: nucleic-acid assay
Procedure, shortened: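 Bleomycin DNA-damage assay, 1.0 ml final: DNA 0.2 mg/ml, bleomycin 0.05 mg/ml, FeCl₃ 0.025 mM, MgCl₂ 5 mM, KH₂PO₄–KOH pH 7.0 30 mM, sample 0.1 mg/ml in MeOH (ascorbic acid 0.24 mM reference). 37 °C for 1 h; stopped with EDTA; TBA plus HCl, 80 °C 15 min; absorbance read. Three experiments, mean ± S.E.M.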

SMILES | IC50 (WI-38) [µg/mL] | IC50 (MCF7) [µg/mL] | IC50 (Vero) [µg/mL] | IC50 (HepG2) [µg/mL] | Activity (Nucleic Acid)
N#C/C(=C1\SC(=O)CN1c1ccccc1)c1nnc(NC(=O)c2ccccc2)o1 | 52.4 (≈ 130 µM) | 69.2 (≈ 172 µM) | 50.3 (≈ 125 µM) | 51.2 (≈ 127 µM) | –
CS/C(Nc1ccccc1)=C(\C#N)c1nnc(NC(=O)c2ccccc2)o1 | 98.7 (≈ 262 µM) | 107 (≈ 284 µM) | 132 (≈ 351 µM) | 125 (≈ 332 µM) | –
O=c1[nH]cc(F)c(=O)[nH]1 [FLUOROURACIL] | 3.2 (≈ 24.6 µM) | – | – | – | –
Nc1n[nH]c(Nc2ccccc2)c1-c1nnc(NC(=O)c2ccccc2)o1 | 38.4 (≈ 106 µM) | 38.3 (≈ 106 µM) | 36.3 (≈ 100 µM) | 33.7 (≈ 93.3 µM) | –
O=C(Nc1nnc(-c2nc3c(ccc4ccccc43)oc2=O)o1)c1ccccc1 | 181 (≈ 470 µM) | 222 (≈ 577 µM) | 189 (≈ 492 µM) | 190 (≈ 494 µM) | –
Cc1c(/C=c2/c(=O)s/c(=C(\C#N)c3nnc(NC(=O)c4ccccc4)o3)n2-c2ccccc2)c(=O)n(-c2ccccc2)n1C | 175 (≈ 291 µM) | 167 (≈ 277 µM) | 170 (≈ 282 µM) | 146 (≈ 242 µM) | –
O=C(Nc1nnc(-c2cc3ccccc3oc2=O)o1)c1ccccc1 | 35.8 (≈ 107 µM) | 32.6 (≈ 97.8 µM) | 34.5 (≈ 104 µM) | 35.6 (≈ 107 µM) | –
Nc1nn(-c2ccccc2)c(Nc2ccccc2)c1-c1nnc(NC(=O)c2ccccc2)o1 | 90.5 (≈ 207 µM) | 99.1 (≈ 227 µM) | 98.8 (≈ 226 µM) | 98.7 (≈ 226 µM) | –
N#CCc1nnc(NC(=O)c2ccccc2)o1 | 24.4 (≈ 107 µM) | 39.2 (≈ 172 µM) | 30.3 (≈ 133 µM) | 21.2 (≈ 92.9 µM) | Active
Nc1c(C(=O)c2ccccc2)sc(Nc2ccccc2)c1-c1nnc(NC(=O)c2ccccc2)o1 | 89.6 (≈ 186 µM) | 100 (≈ 209 µM) | 101 (≈ 209 µM) | 90.7 (≈ 188 µM) | –
N#C/C(=C(\S)Nc1ccccc1)c1nnc(NC(=O)c2ccccc2)o1 | 84.6 (≈ 233 µM) | 77.5 (≈ 213 µM) | 82.4 (≈ 227 µM) | 100 (≈ 276 µM) | –
NC1=Nn2c(nnc2NC(=O)c2ccccc2)C1 | 65 (≈ 268 µM) | 66.8 (≈ 276 µM) | 69.8 (≈ 288 µM) | 65.6 (≈ 271 µM) | –
O=C(Nc1nnc(-c2nc3ccc4ccccc4c3oc2=O)o1)c1ccccc1 | 90.9 (≈ 237 µM) | 96.9 (≈ 252 µM) | 95.4 (≈ 248 µM) | 111 (≈ 290 µM) | –
CC1=CS/C(=C(\C#N)c2nnc(NC(=O)c3ccccc3)o2)N1c1ccccc1 | 17.3 (≈ 43.1 µM) | 25.8 (≈ 64.3 µM) | 15.8 (≈ 39.4 µM) | 12.4 (≈ 30.9 µM) | Active
COc1ccc(/C=C(/C#N)c2nnc(NC(=O)c3ccccc3)o2)cc1 | 71.2 (≈ 206 µM) | 49.9 (≈ 144 µM) | 95.6 (≈ 276 µM) | 69.5 (≈ 201 µM) | –
CC(=O)c1sc(Nc2ccccc2)c(-c2nnc(NC(=O)c3ccccc3)o2)c1N | 84.6 (≈ 202 µM) | 75.5 (≈ 180 µM) | 76.4 (≈ 182 µM) | 70.2 (≈ 167 µM) | –
N#C/C(=C/c1cn(-c2ccccc2)nc1-c1ccccc1)c1nnc(NC(=O)c2ccccc2)o1 | 24.1 (≈ 52.6 µM) | 37.4 (≈ 81.6 µM) | 39.6 (≈ 86.4 µM) | 38.1 (≈ 83.1 µM) | –
N#C/C(c1nnc(NC(=O)c2ccccc2)o1)=c1\sc(=O)/c(=C/c2cn(-c3ccccc3)nc2-c2ccccc2)n1-c1ccccc1 | 340 (≈ 537 µM) | 411 (≈ 648 µM) | 257 (≈ 405 µM) | 250 (≈ 395 µM) | –
